In ChEMBL document CHEMBL4699539, “Dual antagonists of α5β1/αvβ1 integrin for airway hyperresponsiveness” (Bioorg Med Chem Lett, 2020):
Active and inactive are the calls of the source. The calls are words filed in the database; no cut-off is given here.

Legend:
Integrin alpha-V/beta-6 = Integrin alpha-V/beta-6 (Homo sapiens, UniProt P06756+P18564); assay: Inhibition of alphavbeta6 integrin (unknown origin) by solid phase binding assay; assay type: protein-complex assay
Integrin alpha-5/beta-1 [1] = target: T1, Integrin alpha-5/beta-1 (Homo sapiens, UniProt P05556+P08648); assay: Inhibition of alpha5beta1 integrin in human SW480 cells assessed as inhibition of cell adhesion to fibronectin incubated for 60 mins by crystal violet staining based analysis
How it was run: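 Adhesion of SW480 cells plated on fibronectin coated at 0.3 µg/ml, used to measure α5β1-mediated attachment. IC50 values are means ± S.D., n = 3 or higher.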

Integrin alpha-V/beta-8 = Integrin alpha-V/beta-8 (Homo sapiens, UniProt P06756+P26012); assay: Inhibition of alphavbeta8 integrin (unknown origin) by solid phase binding assay; assay type: protein-complex assay
Integrin alpha-V/beta-3 [2] = target: T2, Integrin alpha-V/beta-3 (Homo sapiens, UniProt P05106+P06756); assay: Inhibition of alphavbeta3 integrin (unknown origin) by solid phase binding assay; assay type: protein-complex assay
Integrin alpha-4/beta-1 = Integrin alpha-4/beta-1 (Homo sapiens, UniProt P05556+P13612); assay: Inhibition of alpha4beta1 integrin (unknown origin) by solid phase binding assay; assay type: protein-complex assay
[3] = Apparent permeability of the compound across basolateral to apical side in human Caco-2 cells; assay type: ADME, cell-based
[4] = Apparent permeability of the compound across apical to basolateral side in human Caco-2 cells; assay type: ADME, cell-based
Integrin alpha-5/beta-1 [5] = target: T1, Integrin alpha-5/beta-1; assay: Inhibition of alpha5beta1 integrin (unknown origin) by solid phase binding assay; assay type: protein-complex assay
Integrin alpha-V/beta-3 [6] = target: T2, Integrin alpha-V/beta-3; assay: Inhibition of alphavbeta3 integrin (unknown origin) expressed in human SW480 cells transfected with human beta3 assessed as inhibition of cell adhesion to fibrinogen incubated for 60 mins by crystal violet staining based analysis
How it was run: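 SW480 cells transfected with human β3, allowed to adhere to fibrinogen coated at 1 µg/ml, used to measure αvβ3-mediated attachment. IC50 values are means ± S.D., n = 3 or higher.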

Integrin alpha-V/beta-1 [7] = target: T3, Integrin alpha-V/beta-1 (Homo sapiens, UniProt P05556+P06756); assay: Inhibition of alphavbeta1 integrin (unknown origin) by solid phase binding assay; assay type: protein-complex assay
Homo sapiens = species on record: Homo sapiens; assay: Selectivity index, ratio of IC50 for alphavbeta3 integrin (unknown origin) to IC50 for alpha4beta1 integrin (unknown origin) by solid phase binding assay
Integrin alpha-V/beta-5 = Integrin alpha-V/beta-5 (Homo sapiens, UniProt P06756+P18084); assay: Inhibition of alphavbeta5 integrin (unknown origin) by solid phase binding assay; assay type: protein-complex assay
Integrin alpha-V/beta-1 [8] = target: T3, Integrin alpha-V/beta-1; assay: Inhibition of alphavbeta1 integrin (unknown origin) expressed in CHO cells assessed as inhibition of cell adhesion to fibronectin incubated for 60 mins by crystal violet staining based analysis
How it was run: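 Adhesion of CHOαv cells to fibronectin coated at 0.3 µg/ml, used to measure αvβ1-mediated attachment. IC50 values are means ± S.D., n = 3 or higher.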

Mus musculus [9] = species on record: Mus musculus; assay: Antagonist activity at alpha5beta1 integrin/alphavbeta1 integrin in mouse tracheal rings assessed as inhibition of methacholine-induced airway hyperresponsiveness at 100 nM pretreated with IL-13 for 12 hrs followed by incubation with compound for 1 hr in presence of methacholine; assay type: tissue-based; details: Trachea, filed as antagonist
How it was run: (§1)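 Wild-type mouse tracheal rings incubated 12 h with IL-13 (100 ng/mL), then 1 h with compound or vehicle. Force generated was measured in response to a range of methacholine concentrations. Negative-control rings received no IL-13. n=3 rings per group; statistics by repeated measures of variance.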

Mus musculus [10] = species on record: Mus musculus; assay: Antagonist activity at alpha5beta1 integrin/alphavbeta1 integrin in mouse tracheal rings assessed as inhibition of methacholine-induced airway hyperresponsiveness at 100 nM incubated with compound for 1 hr in presence of methacholine; assay type: tissue-based; details: Trachea, filed as antagonist; how it was run: as §1

T2 sequence (P05106 27-788 limits assumed): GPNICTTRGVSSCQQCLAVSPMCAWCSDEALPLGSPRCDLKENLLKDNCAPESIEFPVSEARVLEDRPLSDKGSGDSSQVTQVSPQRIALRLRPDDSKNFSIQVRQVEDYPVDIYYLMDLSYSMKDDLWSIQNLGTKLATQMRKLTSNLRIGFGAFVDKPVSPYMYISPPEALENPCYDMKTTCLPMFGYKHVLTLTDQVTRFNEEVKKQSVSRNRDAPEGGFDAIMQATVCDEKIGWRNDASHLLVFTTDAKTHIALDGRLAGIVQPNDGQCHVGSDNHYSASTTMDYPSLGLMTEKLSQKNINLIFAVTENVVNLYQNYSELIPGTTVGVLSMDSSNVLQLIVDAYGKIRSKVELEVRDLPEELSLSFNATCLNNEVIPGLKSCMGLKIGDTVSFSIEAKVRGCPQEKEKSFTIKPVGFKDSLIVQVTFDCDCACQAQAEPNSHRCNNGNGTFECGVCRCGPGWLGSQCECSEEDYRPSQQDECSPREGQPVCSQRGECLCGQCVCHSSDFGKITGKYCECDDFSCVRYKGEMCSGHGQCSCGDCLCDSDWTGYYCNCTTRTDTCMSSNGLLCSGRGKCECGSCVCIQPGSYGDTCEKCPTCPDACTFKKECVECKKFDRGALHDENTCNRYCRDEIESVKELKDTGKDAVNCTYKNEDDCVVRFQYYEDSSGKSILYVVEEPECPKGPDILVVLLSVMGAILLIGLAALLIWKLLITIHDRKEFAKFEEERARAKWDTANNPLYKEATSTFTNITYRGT
T2 sequence (P06756 31-889 limits assumed): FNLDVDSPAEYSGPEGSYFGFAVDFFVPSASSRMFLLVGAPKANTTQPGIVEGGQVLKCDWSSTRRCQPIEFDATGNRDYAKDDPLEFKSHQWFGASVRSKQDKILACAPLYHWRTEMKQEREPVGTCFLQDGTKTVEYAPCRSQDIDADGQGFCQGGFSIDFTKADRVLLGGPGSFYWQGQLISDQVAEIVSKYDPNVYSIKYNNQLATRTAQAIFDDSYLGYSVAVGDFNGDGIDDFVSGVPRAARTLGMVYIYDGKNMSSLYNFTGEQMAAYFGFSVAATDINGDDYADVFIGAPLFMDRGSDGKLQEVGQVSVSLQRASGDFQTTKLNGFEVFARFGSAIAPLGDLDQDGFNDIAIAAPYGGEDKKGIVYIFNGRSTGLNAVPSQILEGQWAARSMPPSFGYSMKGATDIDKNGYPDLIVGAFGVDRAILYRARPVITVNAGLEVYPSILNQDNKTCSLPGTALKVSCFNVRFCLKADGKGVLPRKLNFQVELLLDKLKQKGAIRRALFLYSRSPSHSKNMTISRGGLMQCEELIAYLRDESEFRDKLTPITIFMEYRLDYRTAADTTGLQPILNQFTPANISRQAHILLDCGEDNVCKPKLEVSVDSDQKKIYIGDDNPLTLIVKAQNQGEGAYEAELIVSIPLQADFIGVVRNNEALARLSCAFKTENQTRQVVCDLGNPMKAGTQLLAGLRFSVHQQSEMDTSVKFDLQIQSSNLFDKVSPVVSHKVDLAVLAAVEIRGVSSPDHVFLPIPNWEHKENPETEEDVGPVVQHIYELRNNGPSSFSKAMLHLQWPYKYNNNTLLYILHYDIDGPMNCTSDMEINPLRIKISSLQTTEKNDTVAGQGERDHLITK
T2 sequence (P06756 891-1048 limits assumed): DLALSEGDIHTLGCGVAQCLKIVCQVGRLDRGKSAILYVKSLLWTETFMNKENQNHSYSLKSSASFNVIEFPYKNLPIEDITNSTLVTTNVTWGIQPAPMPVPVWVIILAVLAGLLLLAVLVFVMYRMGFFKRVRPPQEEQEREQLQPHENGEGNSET
T1 sequence (P05556 21-798 limits assumed): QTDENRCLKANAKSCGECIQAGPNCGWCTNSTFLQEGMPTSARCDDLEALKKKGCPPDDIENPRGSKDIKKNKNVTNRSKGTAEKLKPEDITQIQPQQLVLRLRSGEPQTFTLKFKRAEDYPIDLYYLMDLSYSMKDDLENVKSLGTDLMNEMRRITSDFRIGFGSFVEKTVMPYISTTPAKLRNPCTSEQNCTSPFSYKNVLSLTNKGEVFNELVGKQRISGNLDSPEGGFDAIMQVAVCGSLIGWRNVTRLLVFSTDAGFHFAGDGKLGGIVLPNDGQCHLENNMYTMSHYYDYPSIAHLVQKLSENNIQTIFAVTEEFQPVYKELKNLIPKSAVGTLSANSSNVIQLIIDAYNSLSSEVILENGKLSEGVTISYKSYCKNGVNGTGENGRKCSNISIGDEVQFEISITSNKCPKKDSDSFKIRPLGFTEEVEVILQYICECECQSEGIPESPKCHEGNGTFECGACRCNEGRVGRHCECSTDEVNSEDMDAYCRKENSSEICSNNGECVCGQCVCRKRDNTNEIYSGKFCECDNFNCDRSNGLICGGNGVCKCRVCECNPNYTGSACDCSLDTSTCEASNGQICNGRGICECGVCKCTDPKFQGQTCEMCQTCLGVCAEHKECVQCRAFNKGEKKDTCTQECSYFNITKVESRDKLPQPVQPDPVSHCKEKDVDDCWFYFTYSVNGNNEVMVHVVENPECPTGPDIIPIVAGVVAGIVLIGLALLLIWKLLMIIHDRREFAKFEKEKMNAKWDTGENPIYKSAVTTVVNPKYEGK
T1 sequence (P08648 42-894 limits assumed): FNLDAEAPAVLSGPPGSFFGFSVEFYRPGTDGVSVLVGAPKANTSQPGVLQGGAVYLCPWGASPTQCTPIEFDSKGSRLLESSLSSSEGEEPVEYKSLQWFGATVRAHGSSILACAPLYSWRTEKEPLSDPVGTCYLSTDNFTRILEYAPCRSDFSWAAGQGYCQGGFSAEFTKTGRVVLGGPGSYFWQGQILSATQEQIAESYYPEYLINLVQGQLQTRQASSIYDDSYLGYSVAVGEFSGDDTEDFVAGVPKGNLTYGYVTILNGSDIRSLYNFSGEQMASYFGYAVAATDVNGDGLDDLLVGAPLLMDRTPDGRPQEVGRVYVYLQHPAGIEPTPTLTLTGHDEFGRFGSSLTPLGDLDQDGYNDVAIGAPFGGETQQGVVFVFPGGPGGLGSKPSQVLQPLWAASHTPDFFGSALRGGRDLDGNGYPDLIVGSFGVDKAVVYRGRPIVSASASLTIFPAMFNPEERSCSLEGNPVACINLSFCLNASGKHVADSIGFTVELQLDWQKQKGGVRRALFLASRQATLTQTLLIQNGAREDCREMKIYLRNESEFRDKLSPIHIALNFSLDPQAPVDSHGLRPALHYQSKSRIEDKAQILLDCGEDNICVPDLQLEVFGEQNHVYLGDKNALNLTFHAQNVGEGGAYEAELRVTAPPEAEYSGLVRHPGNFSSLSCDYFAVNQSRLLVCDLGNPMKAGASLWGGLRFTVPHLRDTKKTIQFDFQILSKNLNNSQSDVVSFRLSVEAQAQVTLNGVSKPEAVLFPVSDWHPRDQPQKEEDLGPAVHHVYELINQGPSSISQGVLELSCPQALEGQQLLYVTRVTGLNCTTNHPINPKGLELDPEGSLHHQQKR
T1 sequence (P08648 895-1049 limits assumed): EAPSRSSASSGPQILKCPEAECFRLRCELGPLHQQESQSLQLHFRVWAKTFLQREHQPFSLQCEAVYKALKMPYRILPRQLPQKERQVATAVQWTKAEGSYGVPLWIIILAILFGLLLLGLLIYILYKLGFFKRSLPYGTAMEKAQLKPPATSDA
T3 sequence (P05556 21-798 limits assumed): as the sequence (P05556 21-798 limits assumed) above
T3 sequence (P06756 31-889 limits assumed): as the sequence (P06756 31-889 limits assumed) above
T3 sequence (P06756 891-1048 limits assumed): as the sequence (P06756 891-1048 limits assumed) above
Chain of Integrin alpha-V/beta-5 (P06756 31-889 limits assumed): as the sequence (P06756 31-889 limits assumed) above
Chain of Integrin alpha-V/beta-5 (P06756 891-1048 limits assumed): as the sequence (P06756 891-1048 limits assumed) above
Chain of Integrin alpha-V/beta-5 (P18084 24-799 limits assumed): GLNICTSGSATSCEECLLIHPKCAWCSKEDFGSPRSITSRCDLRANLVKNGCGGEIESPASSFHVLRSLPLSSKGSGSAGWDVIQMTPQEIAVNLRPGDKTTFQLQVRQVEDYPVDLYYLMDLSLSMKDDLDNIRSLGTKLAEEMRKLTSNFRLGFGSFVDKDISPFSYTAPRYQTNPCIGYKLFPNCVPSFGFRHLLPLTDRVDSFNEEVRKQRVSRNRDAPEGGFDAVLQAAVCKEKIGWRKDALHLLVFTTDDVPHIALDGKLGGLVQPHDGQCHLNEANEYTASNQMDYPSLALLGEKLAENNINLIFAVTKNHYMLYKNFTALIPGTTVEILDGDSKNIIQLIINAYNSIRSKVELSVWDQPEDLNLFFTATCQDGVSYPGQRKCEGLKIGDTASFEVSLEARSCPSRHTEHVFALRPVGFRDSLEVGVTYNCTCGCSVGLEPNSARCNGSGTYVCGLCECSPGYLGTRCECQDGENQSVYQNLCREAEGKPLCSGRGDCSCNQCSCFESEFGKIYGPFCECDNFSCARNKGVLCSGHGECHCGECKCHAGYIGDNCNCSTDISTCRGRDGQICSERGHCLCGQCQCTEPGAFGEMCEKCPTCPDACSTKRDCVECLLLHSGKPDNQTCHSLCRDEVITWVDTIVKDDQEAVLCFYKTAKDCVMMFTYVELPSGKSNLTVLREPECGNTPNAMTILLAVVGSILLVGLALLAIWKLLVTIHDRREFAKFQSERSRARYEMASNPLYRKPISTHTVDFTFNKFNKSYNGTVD

Structure (SMILES)	IC50 (Integrin alpha-V/beta-6)	IC50 (Integrin alpha-5/beta-1 [1])	IC50 (Integrin alpha-V/beta-8)	IC50 (Integrin alpha-V/beta-3 [2])	IC50 (Integrin alpha-4/beta-1)	IC50 (Integrin alpha-5/beta-1 [5])	IC50 (Integrin alpha-V/beta-3 [6])	IC50 (Integrin alpha-V/beta-1 [7])	IC50 (Integrin alpha-V/beta-5)	IC50 (Integrin alpha-V/beta-1 [8])	further results
N=C(N)Nc1cc(NC(=O)CCCNC(=O)C23CC4CC(CC(C4)C2)C3)cc(C(=O)NCC(=O)NC[C@H](NC(=O)[C@@H]2CCCN2S(=O)(=O)c2ccccc2)C(=O)O)c1	2760 nM	2.6 nM	> 10000 nM	> 10000 nM	105 nM	0.8 nM	8800 nM	0.14 nM	3000 nM	0.8 nM	Papp [3]: 0.27 10^-6 cm/s; Papp [4]: 0.37 10^-6 cm/s; Ratio IC50 (Homo sapiens): > 100
N=C(N)Nc1cc(NC(=O)CCCN)cc(C(=O)NCC(=O)NC[C@H](NC(=O)[C@@H]2CCCN2S(=O)(=O)c2ccccc2)C(=O)O)c1		32 nM					56000 nM				
N=C(N)Nc1cc(NC(=O)CNC(=O)C23CC4CC(CC(C4)C2)C3)cc(C(=O)NCC(=O)NC[C@H](NC(=O)[C@@H]2CCCN2S(=O)(=O)c2ccccc2)C(=O)O)c1	> 10000 nM		> 10000 nM	> 10000 nM	136 nM	1.6 nM		< 0.1 nM	> 10000 nM		
N=C(N)NCCCCNC(=O)NC[C@H](NC(=O)[C@@H]1CCCN1S(=O)(=O)c1ccccc1)C(=O)O		9700 nM					> 100000 nM			4 nM	
N=C(N)NCCCCCCNC(=O)NC[C@H](NC(=O)[C@@H]1CCCN1S(=O)(=O)c1ccccc1)C(=O)O		900 nM					15000 nM			0.9 nM	
CCCCCCCC(=O)Nc1cc(NC(=N)N)cc(C(=O)NCC(=O)NC[C@H](NC(=O)[C@@H]2CCCN2S(=O)(=O)c2ccccc2)C(=O)O)c1		110 nM					16800 nM				
N=C(N)Nc1cc(NC(=O)CCNC(=O)C23CC4CC(CC(C4)C2)C3)cc(C(=O)NCC(=O)NC[C@H](NC(=O)[C@@H]2CCCN2S(=O)(=O)c2ccccc2)C(=O)O)c1	> 10000 nM		> 10000 nM	> 10000 nM	100 nM	1.4 nM		< 0.1 nM	> 10000 nM		Ratio IC50 (Homo sapiens): > 100
N=C(N)Nc1cc(NC(=O)CCCC(=O)NC23CC4CC(CC(C4)C2)C3)cc(C(=O)NCC(=O)NC[C@H](NC(=O)[C@@H]2CCCN2S(=O)(=O)c2ccccc2)C(=O)O)c1	> 10000 nM		> 10000 nM	> 10000 nM	161 nM	1 nM		0.3 nM	980 nM		Ratio IC50 (Homo sapiens): > 100
N=C(N)NCCCCCNC(=O)NC[C@H](NC(=O)[C@@H]1CCCN1S(=O)(=O)c1ccccc1)C(=O)O		500 nM								0.8 nM	
N=C(N)Nc1cccc(C(=O)NCC(=O)NC[C@H](NC(=O)[C@@H]2CCCN2S(=O)(=O)c2ccccc2)C(=O)O)c1							1100 nM			32 nM	inhibition (Mus musculus [9]): Active; inhibition (Mus musculus [10]): Active
N=C(N)Nc1cccc(C(=O)NNC(=O)NC[C@H](NC(=O)[C@@H]2CCCN2S(=O)(=O)c2ccccc2)C(=O)O)c1		50 nM					6500 nM			158 nM	
N=C(N)NCCCCCC(=O)NC[C@H](NC(=O)[C@@H]1CCCN1S(=O)(=O)c1ccccc1)C(=O)O		830 nM					10000 nM			316 nM	
N=C(N)NCCCCC(=O)Nc1ccc(C[C@H](NC(=O)[C@@H]2CCCN2S(=O)(=O)c2ccccc2)C(=O)O)cc1		> 10000 nM					> 10000 nM			0.5 nM	
N=C(N)Nc1cc(NC(=O)CCCCNC(=O)C23CC4CC(CC(C4)C2)C3)cc(C(=O)NCC(=O)NC[C@H](NC(=O)[C@@H]2CCCN2S(=O)(=O)c2ccccc2)C(=O)O)c1	1870 nM		6830 nM	> 10000 nM	182 nM	0.7 nM		< 0.1 nM	320 nM		Ratio IC50 (Homo sapiens): > 100
